Assay results as given in ChEMBL document CHEMBL1134407, “Novel seco cyclopropa[c]pyrrolo[3,2-e]indole bisalkylators bearing a 3,3'-arylenebisacryloyl group as a linker” (J Med Chem, 2001).
Converted amounts (≈) assume the structure as drawn.

Tests used:
HeLa = assay: Inhibitory activity against HeLaS3 human uterine cervix carcinoma cells; assay type: functional, cell-based
Procedure, shortened: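 HeLaS3 human uterine cervix carcinoma cells were exposed to the drug. The value is the drug concentration that inhibits cell growth by 50%.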

Mus musculus [1] = species: Mus musculus; assay: Percentage tumor growth inhibition as compared with the untreated group; assay type: functional; set-up: concentration or dose not given beside the values
Mus musculus [2] = species: Mus musculus; assay: Percentage change in body weight; assay type: functional
Mus musculus [3] = species: Mus musculus; assay: Ratio between maximum dose within 10% body weight loss to tumor growth inhibition; assay type: functional
A2780 = assay: Cytotoxicity against human cancer cell lines A2780 (ovarian); assay type: functional, cell-based
ZR-75-1 = assay: Cytotoxicity against human cancer cell lines ZR-75-1 of breast.; assay type: functional, cell-based
PC-3 = assay: Cytotoxicity against human cancer cell lines PC-3 of lung; assay type: functional, cell-based
DLD-1 = assay: Cytotoxicity against human cancer cell lines DLD-1 of colon.; assay type: functional, cell-based
[4] = Cytotoxicity against human cancer cell lines SBC-3 /ADR of lung (adriamycin resistant); assay type: functional, cell-based
Homo sapiens [5] = assay: Antitumor activity against human colon CX-1 tumor Xenografts in Athymic mice at a dose of 7.81 micro g/kg; assay type: functional
Procedure, shortened: (§1)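 Athymic mice bearing human colon CX-1 tumour xenografts. Dose given in µg/kg. Read-out is percent tumour growth inhibition (TGI) relative to the untreated group.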

Homo sapiens [6] = assay: Antitumor activity against human colon CX-1 tumor Xenografts in Athymic mice at a dose of 3.91 micro g/kg; assay type: functional
Procedure, shortened: (§2)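 Athymic mice carried implanted human colon CX-1 tumor xenografts. Each line gives the dose in μg/kg. Read-out is percentage tumor growth inhibition relative to the untreated group.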

SBC-3 = assay: Cytotoxicity against human cancer cell lines SBC-3 of lung; assay type: functional, cell-based
[7] = system: KATO III stomach cancer cell line; assay: Cytotoxicity against human cancer cell lines KATO III (gastric); assay type: functional, cell-based
Homo sapiens [8] = assay: Antitumor activity against human colon CX-1 tumor Xenografts in Athymic mice at a dose of 15.6 micro g/kg; assay type: functional; procedure, shortened: as §1
Homo sapiens [9] = assay: Antitumor activity against human colon CX-1 tumor Xenografts in Athymic mice at a dose of 9180 micro g/kg; assay type: functional; procedure, shortened: as §2
[10] = Homo sapiens, HeLa, read-out: IC50

| IC50 (HeLa; [10]) [ng/mL] | SMILES | Inhibition (Mus musculus [1]) [%] | Body weight change (Mus musculus [2]) [%] | Ratio (Mus musculus [3]) | also measured |
| --- | --- | --- | --- | --- | --- |
| > 100 | COC(=O)c1c(C(F)(F)F)[nH]c2c(O)cc3c(c12)[C@H](CCl)CN3C(=O)/C=C/c1cccc(-c2ccc(-c3cccc(/C=C/C(=O)N4C[C@@H](CCl)c5c4cc(O)c4[nH]c(C(F)(F)F)c(C(=O)OC)c54)c3)cc2)c1 | – | – | – | – |
| 48.3 (≈ 46.8 nM) | COC(=O)c1c(C(F)(F)F)[nH]c2c(O)cc3c(c12)[C@H](CCl)CN3C(=O)/C=C/c1ccc(-c2ccc(-c3ccc(/C=C/C(=O)N4C[C@@H](CCl)c5c4cc(O)c4[nH]c(C(F)(F)F)c(C(=O)OC)c54)cc3)cc2)cc1 | 84 | -11 | – | – |
| 54.6 (≈ 62.1 nM) | COC(=O)c1c(C(F)(F)F)[nH]c2c(O)cc3c(c12)[C@H](CCl)CN3C(=O)/C=C/c1cccc(/C=C/C(=O)N2C[C@@H](CCl)c3c2cc(O)c2[nH]c(C(F)(F)F)c(C(=O)OC)c32)c1 | 91 | -5 | – | – |
| 1.51 (≈ 1.54 nM) | COC(=O)c1c(C(F)(F)F)[nH]c2c(O)cc3c(c12)[C@H](CCl)CN3C(=O)/C=C/c1c2ccccc2c(/C=C/C(=O)N2C[C@@H](CCl)c3c2cc(O)c2[nH]c(C(F)(F)F)c(C(=O)OC)c32)c2ccccc12 | 75 | -18 | – | – |
| – | CCc1c(/C=C/C(=O)N2C[C@@H](CCl)c3c2cc(O)c2[nH]c(C(F)(F)F)c(C(=O)OC)c32)ccc(/C=C/C(=O)N2C[C@@H](CCl)c3c2cc(O)c2[nH]c(C(F)(F)F)c(C(=O)OC)c32)c1CC | – | – | – | IC50 (HeLa; hela): 0.00138 ng/mL (≈ 0.00147 nM) |
| – | COC(=O)c1c(C(F)(F)F)[nH]c2c(O)cc3c(c12)[C@H](CCl)CN3C(=O)/C=C/c1ccc(/C=C/C(=O)N2C[C@@H](CCl)c3c2cc(O)c2[nH]c(C(F)(F)F)c(C(=O)OC)c32)c2c1OCCO2 | 91 | 3 | 9 | IC50 (HeLa; hela): 0.00276 ng/mL (≈ 0.00294 nM) |
| – | COC(=O)c1c(C(F)(F)F)[nH]c2c(O)cc3c(c12)[C@H](CCl)CN3C(=O)/C=C/c1ccc(/C=C/C(=O)N2C[C@@H](CCl)c3c2cc(O)c2[nH]c(C(F)(F)F)c(C(=O)OC)c32)c(OC)c1OC | 89 | -1 | 4.6 | IC50 (HeLa; hela): 0.00158 ng/mL (≈ 0.00168 nM) |
| 0.141 (≈ 0.148 nM) | COC(=O)c1c(C(F)(F)F)[nH]c2c(O)cc3c(c12)[C@H](CCl)CN3C(=O)/C=C/c1ccc(-c2ccc(/C=C/C(=O)N3C[C@@H](CCl)c4c3cc(O)c3[nH]c(C(F)(F)F)c(C(=O)OC)c43)cc2)cc1 | 83 | 4 | 3.7 | – |
| – | COC(=O)c1c(C(F)(F)F)[nH]c2c(O)cc3c(c12)[C@H](CCl)CN3C(=O)/C=C/c1ccc(/C=C/C(=O)N2C[C@@H](CCl)c3c2cc(O)c2[nH]c(C(F)(F)F)c(C(=O)OC)c32)cc1 | 89 | -5 | 30.7 | IC50 (A2780; a2780): 0.000397 ng/mL (≈ 0.000451 nM); IC50 (ZR-75-1; zr-75-1): 0.00463 ng/mL (≈ 0.00526 nM); IC50 (PC-3): 0.148 ng/mL (≈ 0.168 nM); IC50 (DLD-1): 0.0149 ng/mL (≈ 0.0169 nM); IC50 [4]: 0.00349 ng/mL (≈ 0.00397 nM); Inhibition (Homo sapiens [5]): 83%; Inhibition (Homo sapiens [6]): 77%; IC50 (SBC-3; sbc-3): 0.00122 ng/mL (≈ 0.00139 nM); IC50 (HeLa; hela): 0.00274 ng/mL (≈ 0.00312 nM); IC50 [7]: 0.816 ng/mL (≈ 0.928 nM) |
| 9.71 (≈ 10.3 nM) | COC(=O)c1c(C(F)(F)F)[nH]c2c(O)cc3c(c12)[C@H](CCl)CN3C(=O)/C=C/c1cc(OC)c(/C=C/C(=O)N2C[C@@H](CCl)c3c2cc(O)c2[nH]c(C(F)(F)F)c(C(=O)OC)c32)cc1OC | 81 | 3 | >6.5 | – |
| 3.25 (≈ 3.32 nM) | COC(=O)c1c(C(F)(F)F)[nH]c2c(O)cc3c(c12)[C@H](CCl)CN3C(=O)/C=C/c1ccc(/C=C/C(=O)N2C[C@@H](CCl)c3c2cc(O)c2[nH]c(C(F)(F)F)c(C(=O)OC)c32)c2cc3ccccc3cc12 | 82 | -6 | 3.5 | – |
| 87.6 (≈ 99.6 nM) | COC(=O)c1c(C(F)(F)F)[nH]c2c(O)cc3c(c12)[C@H](CCl)CN3C(=O)/C=C/c1ccccc1/C=C/C(=O)N1C[C@@H](CCl)c2c1cc(O)c1[nH]c(C(F)(F)F)c(C(=O)OC)c21 | 70 | -6 | – | – |
| – | COC(=O)c1c(C(F)(F)F)[nH]c2c(O)cc3c(c12)[C@H](CCl)CN3C(=O)c1cc2cc(-c3ccc4[nH]c(C(=O)N5C[C@@H](CCl)c6c5cc(O)c5[nH]c(C(F)(F)F)c(C(=O)OC)c65)cc4c3)ccc2[nH]1 | 84 | 1 | 3.3 | IC50 (HeLa; hela): 0.0049 ng/mL (≈ 0.00499 nM) |
| 0.523 (≈ 0.518 nM) | COC(=O)c1c(C(F)(F)F)[nH]c2c(O)cc3c(c12)[C@H](CCl)CN3C(=O)/C=C/c1ccc(/C=C/C(=O)N2C[C@@H](CCl)c3c2cc(O)c2[nH]c(C(F)(F)F)c(C(=O)OC)c32)c2c1C(=O)c1ccccc1C2=O | 84 | -4 | 6.6 | – |
| – | Cc1c[nH]c2c(O)cc3c(c12)[C@H](CCl)CN3C(=O)c1cc2cc(NC(=O)Nc3ccc4[nH]c(C(=O)N5C[C@@H](CCl)c6c5cc(O)c5[nH]cc(C)c65)cc4c3)ccc2[nH]1 [BIZELESIN] | 90 | -3 | 8.4 | Inhibition (Homo sapiens [8]): 56%; Inhibition (Homo sapiens [5]): 53% |
| – | COc1cccc2c1C(=O)c1c(O)c3c(c(O)c1C2=O)C[C@@](O)(C(=O)CO)C[C@@H]3O[C@H]1C[C@H](N)[C@H](O)[C@H](C)O1 [DOXORUBICIN] | – | – | – | IC50 (A2780; Homo sapiens, A2780, read-out: IC50): 12.1 ng/mL (≈ 22.3 nM); IC50 (ZR-75-1; Homo sapiens, ZR-75-1, read-out: IC50): 6.39 ng/mL (≈ 11.8 nM); IC50 (DLD-1): 136 ng/mL (≈ 250 nM); IC50 [4]: 129 ng/mL (≈ 237 nM); IC50 (SBC-3; Homo sapiens, SBC-3, read-out: IC50): 11.2 ng/mL (≈ 20.6 nM); IC50 [7]: 905 ng/mL (≈ 1670 nM) |
| – | CO[C@@]12[C@H](COC(N)=O)C3=C(C(=O)C(C)=C(N)C3=O)N1C[C@@H]1N[C@@H]12 [MITOMYCIN] | – | – | – | Inhibition (Homo sapiens [9]): 65% |

| SMILES | IC50 (HeLa; [10]) [ng/mL] | Inhibition (Mus musculus [1]) [%] | Body weight change (Mus musculus [2]) [%] | Ratio (Mus musculus [3]) | also measured |
| --- | --- | --- | --- | --- | --- |
| COC(=O)c1c(C(F)(F)F)[nH]c2c(O)cc3c(c12)[C@H](CCl)CN3C(=O)/C=C/c1ccc(/C=C/C(=O)N2C[C@@H](CCl)c3c2cc(O)c2[nH]c(C(F)(F)F)c(C(=O)OC)c32)c2ccccc12 | 0.011 (≈ 0.0118 nM) | 85 | 3 | 7.4 | – |
| COC(=O)c1c(C(F)(F)F)[nH]c2c(O)cc3c(c12)[C@H](CCl)CN3C(=O)/C=C/c1ccc(/C=C/C(=O)N2C[C@@H](CCl)c3c2cc(O)c2[nH]c(C(F)(F)F)c(C(=O)OC)c32)c2c(OC)ccc(OC)c12 | 0.00934 (≈ 0.00944 nM) | – | – | – | – |
| COC(=O)c1c(C(F)(F)F)[nH]c2c(O)cc3c(c12)[C@H](CCl)CN3C(=O)/C=C/c1ccc(-c2ccc(/C=C/C(=O)N3C[C@@H](CCl)c4c3cc(O)c3[nH]c(C(F)(F)F)c(C(=O)OC)c43)cn2)nc1 | 0.0198 (≈ 0.0207 nM) | 88 | 4 | 3.6 | – |
| COC(=O)c1c(C(F)(F)F)[nH]c2c(O)cc3c(c12)[C@H](CCl)CN3C(=O)/C=C/c1ccc(/C=C/C(=O)N2C[C@@H](CCl)c3c2cc(O)c2[nH]c(C(F)(F)F)c(C(=O)OC)c32)c2c1OCO2 | 0.00595 (≈ 0.00644 nM) | 90 | -2 | 13.3 | – |
